Measured values: paper PMC6944740 (Alzheimer's & Dementia : Translational Research & Clinical …, 2019)

Experiments:
[1] = 5-YHEDA immunohistochemical staining of brain slices after cardiac injection; format: in vivo, mouse; conditions: mice, intracardiac injection
Procedure, shortened: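 Fixed brain slices were blocked in 0.1% BSA/PBS (w/v) for 1 h, then given anti-peptide mouse serum at 4°C overnight. The serum was raised in normal mice injected weekly with peptide plus incomplete Freund adjuvant (s.c. or i.p.) for 2 months. After washing, slices took HRP goat anti-mouse IgG for 2 h, then DAB development.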

[2] = Solubility of the oligomer; format: physicochemical; conditions: dissolved in distilled water at 1 mg/mL
[3] = Isothermal titration calorimetry of FeCl3 with 5-YHEDA; conditions: ITC, 200 μM 5-YHEDA, 1000 μM FeCl3, one-site binding model
SN mice [4] = format: in vivo, Kunming mouse; conditions: 200 μL of 20 μM intracardiac weekly, versus untreated SN mice
SN mice [5] = experiment: TUNEL assay of neuronal necrosis in brain; format: in vivo, Kunming mouse; conditions: intracardiac weekly, versus untreated SN mice
Procedure, shortened: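 Senescent 25-month-old Kunming mice were picked by water maze, TUNEL and blood assays and given 200 μL of 20 μM peptide intracardially each time. Frozen brain sections sat 1 h in Na-HEPES, then 10 mM H2O2 and […]. After PBS wash and 0.1% Triton X-100, TUNEL mix ran 1 h at 37°C in the dark; some sections were DAB-stained. Bright/brown spots were scored necrotic.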

SH-sy5y cells = SH-sy5y cells in iron-rich medium: hydroxyl radical, iron and cell survival; format: cell-based, human; conditions: 1.5 μM peptide; SEM and flow cytometry

Q: Which “entry into brain (anti-5-YHEDA immunohistochemical staining of brain slices)” value [1] does the source give for YHEDAYHEDAYHEDAYHEDAYHEDA [5-YHEDA] here?
A: no staining was observed

Q: And the solubility [2]?
A: soluble

Q: And the “Gibbs energy lost after FeCl3 titration (ΔG)” value [3]?
A: 8973 kcal/mol

Q: And the “iron and radical levels in the brain (Fig. 5I)” value (SN mice [4])?
A: nearly the same as those in the untreated SN mice

Q: And the “neuronal necrosis in the SN brain (TUNEL)” value (SN mice [5])?
A: did not prevent neuronal damage

Q: What about the “survival of SH-sy5y cells in iron-rich medium” value (SH-sy5y cells) of the same substance?
A: many of the SH-sy5y cells cultured in iron-rich medium survived
